# Bioassay records from PubChem BioAssay.
# DAGLB inhibitor – blocks human DAGLB lipase activity; Q8NCG7; 0.059% of 340,000 active; inhibition, % at 5.17 µM; AID 504411; HEK293T DAGLB membrane lysate, EnzChek fluorogenic substrate; in the data active = inhibition above about 34%
# TAAR1 antagonist – antagonists of human TAAR1; inhibition, % at 3 µM; AID 624466; CHO RD-HGA16 TAAR1, Fluo-8 calcium fluorescence, antagonist; 1.5% of 360,000 active;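 active = inhibition above a per-plate cutoff, the mean inhibition of test compounds on that plate plus 3 SD, cut at about 49% in these data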
#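 Material: RD-HGA16 CHO cells with stable hTAAR1 and Gα16; Dosing: single nominal final test compound concentration of 3 µM; Schedule: seeding 17-24 h prior, 75-min 37 °C, 30-min RT dye loading; Detection: kinetic Fluo-8 calcium fluorescence measurement; Measure: % inhibition from peak post-agonist over basal fluorescence ratio; Benchmarks: vehicle and agonist controls.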
# TAAR1 agonist – human TAAR1 agonism | Q96RJ0 | CHO RD-HGA16 TAAR1, Fluo-8 calcium fluorescence; vehicle wells 0%, saturating PEA agonist 100% | activation, % at 3 µM | 0.99% of 360,000 active | AID 624467;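 active = activation above the mean activation of all test compounds in the run plus 3 SD, cut at about 38% in these data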
#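 System: CHO-derived RD-HGA16 cells with stable Gα16 and human TAAR1 / Times: 17-24 h plating, Fluo-8 75 min 37 °C, 30 min RT / Technique: calcium-sensitive Fluo-8 signal, excitation 470-495, emission 515-575 nm / Measure: % activation relative to PEA EC100 response / Benchmarks: DMSO and PEA EC100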
# GPR7 antagonist – human neuropeptides B/W receptor 1 antagonism; P48145; GPR7-expressing cells, fluorescence antagonist assay; inhibition, % at 4.4 µM; 1.1% of 290,000 active; in the data active = inhibition above about 16%, passing the limit was not always enough;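 note: cells stimulated with the agonist NPW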
# Target sequence (P48145 whole entry, looked up): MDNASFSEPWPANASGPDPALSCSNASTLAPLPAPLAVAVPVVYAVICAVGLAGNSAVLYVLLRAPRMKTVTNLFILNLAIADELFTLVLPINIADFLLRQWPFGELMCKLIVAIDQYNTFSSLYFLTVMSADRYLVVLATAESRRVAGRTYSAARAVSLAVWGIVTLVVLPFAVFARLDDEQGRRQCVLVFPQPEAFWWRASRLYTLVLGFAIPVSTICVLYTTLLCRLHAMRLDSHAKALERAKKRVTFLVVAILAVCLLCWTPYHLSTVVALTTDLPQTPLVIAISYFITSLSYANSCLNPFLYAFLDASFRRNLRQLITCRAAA
# MPTP block – inhibitors of mitochondrial permeability transition pore | isolated mouse mitochondria, Ca2+ swelling absorbance, 30 min | inhibition, % at 10 µM | AID 602449 | 1.4% of 360,000 active;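 active = inhibition of 50% or more, scaled per plate between neutral and stimulator controls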
# MPTP counter – mitochondrial membrane potential, counter-screen; shares compounds with MPTP block; isolated mitochondria, Rhodamine 123 fluorescence; inhibition, % at 10 µM; 78% of 5,000 active; AID 624504; in the data active = inhibition above about 22%
# MPTP swell DR – MPTP inhibition, dose response swelling confirmation | isolated mitochondria swelling, absorbance | IC50, µM | shares compounds with MPTP block | 58% of 780 active; in the data active = IC50 below about 20 µM
# MPTP counter DR – counter-screen for mitochondrial permeability transition pore inhibitors, dose response | 49% of 780 active | isolated mitochondria counterscreen, fluorescence read-out | IC50, µM | AID 651564 | shares compounds with MPTP block; in the data active = IC50 below about 80 µM
# Numbers stand for hits; - = inactive; . = no result given. Sampled rows, rich in hits. Any-hit rate of the full collection: about 4%.
SMILES,DAGLB inhibitor,TAAR1 antagonist,TAAR1 agonist,GPR7 antagonist,MPTP block,MPTP counter,others
CCOC(=O)C1(C)CCCN(C(=O)c2ccc(OC)cc2OC)C1 (stereo unspecified),.,-,-,.,-,.,
CCCS(=O)(=O)NC(=O)C1(C)CCCN(C(=O)c2cc(C)nn2C(C)(C)C)C1 (stereo unspecified),.,-,-,.,-,.,
COc1ccc(-c2ocnc2C(=O)NCc2nn(-c3ccccc3)nc2C)cc1,-,-,-,-,98,87,
O=C1CCCC2=C1C(c1ccc(Cl)cc1)C1C(=O)c3ccccc3C1=N2 (stereo unspecified),-,-,-,-,55,36,
COC(=O)[C@]12C[C@H](CC(=O)N3CCN(C(=O)C4CC4)CC3)C(=O)N(Cc3ccccc3)C1=C[C@H](C(C)C)O[C@@H]2C1CC1,.,-,-,.,.,.,
COc1ccc(C(C)(O)c2nc(-c3cccc(O)c3)cs2)cc1 (stereo unspecified),.,-,-,.,-,.,
Cc1ccccc1Nc1nnc(SCc2cc([N+](=O)[O-])cc3c2OCOC3)s1,-,.,.,-,-,.,
O=c1c2ccccc2nc(/C=C/c2ccc(Br)cc2)n1CCO,.,-,-,.,-,.,
Cc1ccc(NC(=O)C2CCN(S(=O)(=O)c3ccc4c(c3)NC(=O)C(C)S4)CC2)cc1C (stereo unspecified),-,50,-,-,98,89,
COc1ccc(-c2[nH]c(-c3cc(OC)c4c(c3)OCO4)nc2-c2ccccc2)cc1,-,-,-,-,95,69,
CN1CCN(C(c2ccccc2)c2ccc(Cl)cc2)CC1 (stereo unspecified),-,-,-,.,-,.,
OCCNc1ncnc2c1c(-c1ccccc1)c(-c1ccccc1)n2Cc1ccco1,-,-,-,-,-,.,
CC1(C)Cc2ccccc2-c2nc(-c3ccccc3)oc(=O)c21,-,-,-,-,70,-,MPTP swell DR=7.6;MPTP counter DR=-
CCCOc1ccc(F)cc1-c1cc(C(=O)NC(C)C)[nH]n1,.,-,-,.,-,.,
COc1ccccc1CNc1nc(NCc2ccc3occc3c2)c2sccc2n1,.,-,-,.,72,99,
COC(=O)CC#C[C@@H](C)[C@H](NS(=O)(=O)c1ccc(C)cc1)C(C)(C)C,.,-,-,.,.,.,
O=C(NCc1ccccc1)c1cc(-c2cccc(O)c2)on1,-,-,-,-,113,-,MPTP swell DR=4.3;MPTP counter DR=19
C/C(=N/Nc1ccc([N+](=O)[O-])cc1)c1ccc(C)cc1C,-,-,-,-,65,60,
CCOC(=O)N1CCN(S(=O)(=O)c2ccc(C(=O)N(CCCN(C)C)c3nc4c(F)cc(F)cc4s3)cc2)CC1,-,-,-,.,51,-,MPTP swell DR=19;MPTP counter DR=-
O=C(c1ccccc1)N1CCN(c2ccccc2)CC1,-,-,-,.,-,.,
CCOC(=O)Cc1csc(NC(=O)Nc2cccc(Cl)c2)n1,-,-,-,-,73,86,
COc1ccc(C(=O)N2CCCCC2c2cc(C(=O)Nc3cccc(C#N)c3)no2)cc1 (stereo unspecified),.,-,-,.,-,.,
CN(Cc1cc(Cl)cc(Cl)c1O)Cc1c(O)ccc2ccccc12,-,-,-,.,89,85,
O=C1c2ccccc2C2=Nc3ccccc3SC(c3cccc(F)c3)C12 (stereo unspecified),-,-,-,-,81,66,
CCN1/C(=C/c2cc[n+](C)cc2)C=Cc2cc(C)ccc21,-,-,-,-,67,70,
SMILES,DAGLB inhibitor,TAAR1 antagonist,TAAR1 agonist,GPR7 antagonist,MPTP block,MPTP counter,others
Oc1ccc(CCNc2ncnc3ccc(Cl)cc23)cc1,-,51,-,-,95,97,
CC1(C)CC(Cc2ccc(Cl)nc2)N(C(=O)OC(C)(C)C)C1 (stereo unspecified),-,-,-,.,-,.,
CC1CCC2C(=O)N(c3ccc(Cc4ccncc4)cc3)C(=O)C2C1 (stereo unspecified),-,-,-,-,87,89,
COc1ccccc1CNc1nc(NCCNC(C)=O)c2sccc2n1,.,-,-,.,-,.,
CCOC(=O)C1(C)CCCN1C(=O)c1ccccc1F (stereo unspecified),.,-,-,.,-,.,
Cc1ccc(CNc2nc(NCC3CC3)nc3ccsc23)c(C)c1,.,-,-,.,-,.,
